What all share (assay type): cell-based
The subject of one assay is HepG2. The experiment in a line: Cytotoxicity against human HepG2 cells by MTT assay. The method in brief:
(§1)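 In vitro cytotoxicity by MTT colorimetric read-out on human tumor cultures: BT474 (breast carcinoma), CHAGO (lung carcinoma), Hep-G2 (hepatocarcinoma), KATO-3 (gastric carcinoma) and SW-620 (colon carcinoma). Each pure isolate was tested on all five lines.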
On the technique in general: Formazan colour is commonly taken as a measure of viable cells.

The nature of assay [1]: Cytotoxicity against human CHAGO cells by MTT assay. The method in brief: as §1
A short description of assay [2]: Cytotoxicity against human KATO3 cells by MTT assay. The method in brief: as §1
For a further assay, the system named is SW-620. The experiment in a line: Cytotoxicity against human SW620 cells by MTT assay. A digest of the protocol: as §1
The nature of assay [3]: Cytotoxicity against human BT474 cells by MTT assay. The note with it: BT-474. A digest of the protocol: as §1

In brackets after ≈: the same amount, converted by molar mass.

As to `C/C1=C\CC[C@](C)(O)/C=C/[C@H](C(C)C)CCc2coc(c2)C1` [FURANOCEMBRANOID 1], the concentration for half-maximal inhibition (IC50) in the assay on HepG2 worked out at 5.6 µg/mL (≈ 18.5 µM); in assay [1] it was 7 µg/mL (≈ 23.1 µM); in assay [2], 5.9 µg/mL (≈ 19.5 µM); in the assay on SW-620, 6.3 µg/mL (≈ 20.8 µM); in assay [3] it was 7.8 µg/mL (≈ 25.8 µM).
Taken in the same sequence, the figures for `CC(C)[C@H]1/C=C/[C@@](C)(O)CC[C@@H]2O[C@@]2(C)Cc2cc(co2)CC1` [FURANOCEMBRANOID 2] were greater than 10 µg/mL, greater than 10 µg/mL, 6.8 µg/mL (≈ 21.4 µM), 9.9 µg/mL (≈ 31.1 µM) and 9.5 µg/mL (≈ 29.8 µM).
As to `CC(C)[C@H]1/C=C/[C@@](C)(O)CC[C@@H](O)[C@@](C)(O)Cc2cc(co2)CC1` [FURANOCEMBRANOID 3], the IC50 is 5.7 µg/mL (≈ 16.9 µM) in the assay on HepG2; 7.1 µg/mL (≈ 21.1 µM) in assay [1]; 8.2 µg/mL (≈ 24.4 µM) in assay [2]; 5.6 µg/mL (≈ 16.6 µM) in the assay with SW-620; 9.6 µg/mL (≈ 28.5 µM) in assay [3].
For the compound `CC(C)[C@H]1/C=C/[C@@](C)(O)CC[C@@H](O)[C@@](C)(O)C[C@H]2C=C(CC1)C(=O)O2` [FURANOCEMBRANOID 4], the 50% inhibitory concentration (IC50) with HepG2 worked out at 6.1 µg/mL (≈ 17.3 µM); in assay [1], 9.3 µg/mL (≈ 26.4 µM); in assay [2], 8.1 µg/mL (≈ 23 µM); in the assay on SW-620, 6 µg/mL (≈ 17 µM); in assay [3], 9.6 µg/mL (≈ 27.2 µM).

Usually IC50 stands for the concentration that gives 50% inhibition. Read a low IC50 as greater potency.
